How the values were obtained:
Assay type in all cases: functional, cell-based
KB = experiment: Antiproliferative activity against human KB cells after 72 hrs by MTT assay
How it was run: (§1)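 Cells in 10% fetal calf serum, RPMI 1640 for all lines except MCF-7 (DMEM). Log-phase cells seeded at 2×10⁴ cells/ml, 37 °C, 5% CO₂. Compounds added after 24 h, then 72 h at 37 °C. MTT (5 mg/ml saline stock) for 3 h, formazan dissolved in DMSO, A570 read (ref 655 nm). IC₅₀ from dose-response curves. Mean of three independent experiments.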

[1] = Antiproliferative activity against human CNE2 cells after 72 hrs by MTT assay; conditions: CNE-2, 72 h; how it was run: as §1
MGC-803 = experiment: Antiproliferative activity against human MGC803 cells after 72 hrs by MTT assay; conditions: MGC-803, 72 h; how it was run: as §1
[2] = Antiproliferative activity against human GLC82 cells after 72 hrs by MTT assay; conditions: GLC82, 72 h; how it was run: as §1
MDA-MB-453 = experiment: Antiproliferative activity against human MDA-MB-453 cells after 72 hrs by MTT assay; conditions: MDA-MB-453, 72 h; how it was run: as §1
MCF7 = experiment: Antiproliferative activity against human MCF7 cells after 72 hrs by MTT assay; conditions: MCF7, 72 h; how it was run: as §1

Row | Structure (SMILES) | IC50 (KB) [µM] | IC50 [1] [µM] | IC50 (MGC-803) [µM] | IC50 [2] [µM] | IC50 (MDA-MB-453) [µM] | IC50 (MCF7) [µM]
1 | Cc1nc2ccccc2c2nc(Oc3ccc(Br)cc3)n(-c3ccc(Cl)cc3)c(=O)c12 | 29.5 | 28.7 | 15.3 | > 50 | 26.6 | 35.7
2 | Cc1nc2ccccc2c2ncn(C(C)C)c(=O)c12 | > 50 | > 50 | > 50 | > 50 | > 50 | > 50
3 | Cc1nc2ccccc2c2ncn(CC(C)C)c(=O)c12 | > 50 | > 50 | > 50 | > 50 | > 50 | > 50
4 | COc1ccccc1Oc1nc2c(c(C)nc3ccccc32)c(=O)n1-c1ccccc1 | > 50 | > 50 | > 50 | > 50 | > 50 | 35.5
5 | Cc1nc2ccccc2c2nc(Oc3ccc4c(c3)OCO4)n(-c3ccc(Cl)cc3)c(=O)c12 | 30.9 | 47.7 | > 50 | > 50 | > 50 | > 50
6 | Cc1nc2ccccc2c2nc(Nc3ccc(Cl)cc3)n(N)c(=O)c12 | > 50 | > 50 | > 50 | > 50 | > 50 | > 50
7 | Cc1nc2ccccc2c2nc(Oc3ccc(Cl)cc3Cl)n(-c3ccccc3)c(=O)c12 | 22.8 | 42.9 | > 50 | > 50 | > 50 | > 50
8 | Cc1nc2ccccc2c2nc(Nc3ccccc3)n(N)c(=O)c12 | 30.3 | > 50 | 14.7 | > 50 | > 50 | > 50
9 | COc1ccccc1Oc1nc2c(c(C)nc3ccccc32)c(=O)n1-c1ccc(Cl)cc1 | 39.2 | > 50 | > 50 | > 50 | 49.7 | 34
10 | O=c1[nH]cc(F)c(=O)[nH]1 [FLUOROURACIL] | 9.85 | 17.2 | 16.6 | 15.5 | > 50 | 9.67
11 | Cc1nc2ccccc2c2nc(NC(C)(C)C)n(-c3ccccc3)c(=O)c12 | > 50 | > 50 | > 50 | > 50 | > 50 | > 50
12 | Cc1nc2ccccc2c2nc(Oc3cccc4ccccc34)n(-c3ccc(Cl)cc3)c(=O)c12 | 33.9 | 47 | 18.5 | 42.1 | > 50 | 37.9
13 | CCCCn1cnc2c(c(C)nc3ccccc32)c1=O | > 50 | > 50 | > 50 | > 50 | > 50 | > 50
14 | CCC(C)n1cnc2c(c(C)nc3ccccc32)c1=O (stereo not given) | > 50 | > 50 | > 50 | > 50 | > 50 | > 50
15 | CCn1cnc2c(c(C)nc3ccccc32)c1=O | > 50 | > 50 | > 50 | > 50 | > 50 | > 50
16 | Cc1cc(Oc2nc3c(c(C)nc4ccccc43)c(=O)n2-c2ccc(F)cc2)ccc1Cl | > 50 | > 50 | 41.4 | > 50 | > 50 | > 50
17 | Cc1nc2ccccc2c2nc(Oc3ccccc3Cl)n(-c3ccc(F)cc3)c(=O)c12 | > 50 | > 50 | > 50 | > 50 | > 50 | > 50
18 | Cc1nc2ccccc2c2ncn(CCO)c(=O)c12 | > 50 | > 50 | > 50 | > 50 | > 50 | > 50
19 | Cc1nc2ccccc2c2ncn(N)c(=O)c12 | > 50 | > 50 | > 50 | > 50 | > 50 | > 50
20 | Cc1nc2ccccc2c2ncn(CCc3ccccc3)c(=O)c12 | > 50 | > 50 | > 50 | 35.2 | 49.5 | > 50
21 | Cc1nc2ccccc2c2ncn(CCN)c(=O)c12 | 39.8 | > 50 | 39.9 | > 50 | 45.7 | 43.5
22 | Cc1nc2ccccc2c2ncn(Cc3ccccc3)c(=O)c12 | > 50 | 26.5 | > 50 | > 50 | > 50 | > 50
23 | CCCn1cnc2c(c(C)nc3ccccc32)c1=O | > 50 | > 50 | > 50 | > 50 | > 50 | > 50
24 | Cc1nc2ccccc2c2nc(Oc3ccc([N+](=O)[O-])cc3Cl)n(-c3ccc(Cl)cc3)c(=O)c12 | 4.9 | 13.8 | 4.8 | 7.88 | 18.2 | 10.1
25 | Cc1nc2ccccc2c2nc3n(-c4ccccc4)cnn3c(=O)c12 | > 50 | > 50 | > 50 | > 50 | > 50 | > 50

— ChEMBL document CHEMBL1926542, “Synthesis and in vitro antiproliferative evaluation of pyrimido[5,4-c]quinoline-4-(3H)-one derivatives” (Eur J Med Chem, 2012)
